The source made the active and inactive calls.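 Rule for the calls: active = inhibition of at least 50%; inactive = inhibition below 50%.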
System: Abhydrolase domain-containing protein 11 (ABHD11), Mus musculus
Assay: recombinant ABHD11 inhibition, late-stage follow-up, selectivity assay for DAGLb inhibitor project, biochemical, competitive gel ABPP, mouse, set 1 (AID 602301)
Conditions: Recombinant ABHD11 in HEK293T proteome, gel ABPP FP-Rh; at 10 µM; hits give high values
Outline: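 test system = recombinant mouse ABHD11 spiked into HEK293T membrane proteome overexpressing mouse DAGLb | buffer or medium = DPBS | times = compound pre-incubation 30 min, then probe labelling 30 min, both 37 °C | technique = in-gel fluorescence scan after SDS-PAGE, band integrated optical density | evaluation = percent inhibition of ABHD11 band, background-corrected, relative to DMSO control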

Row | SMILES | inhibition
1 | O=C(N1CCCCC1Cc1ccccc1)n1ncc(C(O)(c2ccccc2)c2ccccc2)n1 (stereo not given) | 95%
2 | O=C(c1ccc(-c2ccc(-c3cn(C(=O)N4CCCCC4Cc4ccccc4)nn3)cc2)cc1)N1CCCCC1 (stereo not given) | 20% (inactive)
3 | O=C(N1CCCCC1Cc1ccccc1)n1cc(-c2ccc(-c3ccccc3)cc2)nn1 (stereo not given) | 0% (inactive)
4 | O=C(N1CCCCC1Cc1ccccc1)n1cc(-c2cc(F)cc(F)c2)nn1 (stereo not given) | 95%
5 | O=C(N1CCCCC1Cc1ccccc1)n1cc(-c2ccc(OC(F)(F)F)cc2)nn1 (stereo not given) | 50%
6 | O=C(N1CCCCC1Cc1ccccc1)n1ncc(-c2ccc(OC(F)(F)F)cc2)n1 (stereo not given) | 10% (inactive)
7 | O=C(N1CCCCC1Cc1ccccc1)n1cc(-c2ccccc2-c2ccccc2)nn1 (stereo not given) | 95%
8 | O=C(c1ccc(-c2cn(C(=O)N3CCCCC3Cc3ccccc3)nn2)cc1)N1CCCCC1 (stereo not given) | 10% (inactive)
9 | CC(C)(C)OC(=O)NCCCCCN(CCc1ccccc1)C(=O)n1cc(-c2ccc(OC(F)(F)F)cc2)nn1 | 0% (inactive)
10 | O=C(N(CCc1ccccc1)Cc1ccco1)n1cc(-c2ccc(OC(F)(F)F)cc2)nn1 | 15% (inactive)
11 | CC(C)CN(CCc1ccccc1)C(=O)n1cc(-c2ccc(OC(F)(F)F)cc2)nn1 | 10% (inactive)
12 | O=C(N1CCCCC1Cc1ccccc1)n1cc(-c2ccc(Br)cc2)nn1 (stereo not given) | 90%

Other lines, results leading:

Row | inhibition | SMILES
13 | 20% (inactive) | O=C(N1CCCCC1Cc1ccccc1)n1cc(-c2ccc(-c3cccc(CO)c3)cc2)nn1 (stereo not given)
14 | 10% (inactive) | O=C(N1CCCCC1Cc1ccccc1)n1cc(-c2ccc(-c3ccc4c(c3)OCO4)cc2)nn1 (stereo not given)
15 | 30% (inactive) | O=C(N1CCCCC1Cc1ccccc1)n1cc(-c2ccc(-c3ccc(C(F)(F)F)cc3)cc2)nn1 (stereo not given)
16 | 10% (inactive) | O=C(N1CCCCC1Cc1ccccc1)n1cc(-c2ccc(-c3cccc(C(F)(F)F)c3)cc2)nn1 (stereo not given)
17 | 60% | Cc1ccccc1-c1ccc(-c2cn(C(=O)N3CCCCC3Cc3ccccc3)nn2)cc1 (stereo not given)
18 | 30% (inactive) | O=C(N1CCCCC1Cc1ccccc1)n1cc(-c2ccc(-c3ccoc3)cc2)nn1 (stereo not given)
19 | 20% (inactive) | O=C(N1CCCCC1Cc1ccccc1)n1cc(-c2ccc(-c3ccccc3CO)cc2)nn1 (stereo not given)
20 | 20% (inactive) | O=C(N1CCCCC1Cc1ccccc1)n1cc(-c2ccc(-c3ccccc3OC(F)(F)F)cc2)nn1 (stereo not given)
21 | 50% | O=C(N1CCCCC1Cc1ccccc1)n1cc(-c2ccc(-c3ccccc3Cl)cc2)nn1 (stereo not given)
22 | 10% (inactive) | O=C(N1CCCCC1Cc1ccccc1)n1cc(-c2ccc(-c3ccccc3C(F)(F)F)cc2)nn1 (stereo not given)
23 | 10% (inactive) | COc1ccccc1-c1ccc(-c2cn(C(=O)N3CCCCC3Cc3ccccc3)nn2)cc1 (stereo not given)
24 | 80% | O=C(N1CCCCC1Cc1ccccc1)n1cc(-c2cccc(-c3ccccc3)c2)nn1 (stereo not given)
25 | 20% (inactive) | O=C(N1CCCCC1Cc1ccccc1)n1cc(-c2ccc(-c3ccc(OC(F)(F)F)cc3)cc2)nn1 (stereo not given)

From PubChem BioAssay AID602301 (The Scripps Research Institute Molecular Screening Center, 2012)
